{
  "source": "paper PMC7711931",
  "about": "(ACS Omega, 2020)",
  "key": {"[1]": {"molecular_target": "T1, TR4-LBD (Homo sapiens, UniProt P49116)", "T1 sequence (P49116 341-583 limits assumed)": "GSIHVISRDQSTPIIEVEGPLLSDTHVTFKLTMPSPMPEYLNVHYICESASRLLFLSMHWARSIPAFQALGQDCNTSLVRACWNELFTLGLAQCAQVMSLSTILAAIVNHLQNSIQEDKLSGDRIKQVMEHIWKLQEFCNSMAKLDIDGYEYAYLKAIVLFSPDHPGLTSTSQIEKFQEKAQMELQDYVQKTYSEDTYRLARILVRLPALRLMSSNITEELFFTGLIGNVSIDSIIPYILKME", "assay": "SPRi assay: binding of TR4-LBD to the immobilized FDA-approved drug library"}, "[2]": {"molecular_target": "T2, TR4 (Homo sapiens, UniProt P49116)", "T2 sequence (P49116 1-596)": "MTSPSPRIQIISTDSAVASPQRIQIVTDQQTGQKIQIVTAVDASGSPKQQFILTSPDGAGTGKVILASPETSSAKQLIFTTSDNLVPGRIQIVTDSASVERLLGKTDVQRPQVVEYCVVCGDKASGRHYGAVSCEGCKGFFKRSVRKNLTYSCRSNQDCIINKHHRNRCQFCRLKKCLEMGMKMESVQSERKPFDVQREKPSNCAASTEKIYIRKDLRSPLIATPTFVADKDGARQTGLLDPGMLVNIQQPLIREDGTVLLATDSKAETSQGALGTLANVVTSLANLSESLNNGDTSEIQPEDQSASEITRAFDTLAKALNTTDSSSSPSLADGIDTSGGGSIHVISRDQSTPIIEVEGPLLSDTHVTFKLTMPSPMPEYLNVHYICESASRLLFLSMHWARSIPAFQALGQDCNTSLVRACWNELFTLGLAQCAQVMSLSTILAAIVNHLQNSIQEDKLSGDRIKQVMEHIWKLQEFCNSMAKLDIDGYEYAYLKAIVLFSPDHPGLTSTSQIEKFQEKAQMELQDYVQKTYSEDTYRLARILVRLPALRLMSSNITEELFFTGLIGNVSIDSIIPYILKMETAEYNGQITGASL", "assay": "Dual-luciferase reporter assay of TR4 transactivation", "assay_type": "cell-based", "details": "for Luciferase activity (TR4 transactivation), validation of the reporter system: 293T cells cotransfected with pGLO-TR4RE-Dluc and TR4 (Figure 2B); for Effect on TR4 transactivation: 10 μM, 24 h, 293T cells, DMSO negative control (Figure 3A); for Effect on TR4 transactivation in the presence of ATRA: drug 10 μM, ATRA 20 μM (Figure 3E)", "in_short": "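TR4RE-TK-firefly luciferase cassette from pGL3-(DR)3-TK subcloned into pmirGLO, giving a dual-luciferase reporter. Cells were cotransfected with reporter and TR4 expression plasmid for 24 h, then exposed to test compound for another 24 h: 10 μM for screening or a dose range for curves, with DMSO as negative control. Some arms included ATRA 20 μM. Luciferase was read with a dual-luciferase kit. Means of three independent experiments.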"}, "[3]": {"molecular_target": "T1, TR4-LBD", "assay": "Circular dichroism spectra of TR4-LBD with or without drug", "details": "TR4-LBD 0.2 mg/mL, drug 20 μM, 5 mM phosphate buffer pH 7.4", "in_short": "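TR4 ligand-binding domain was expressed in E. coli BL21(DE3) with an N-terminal His6-SUMO tag, purified on His-tag resin, cleaved with SUMO protease, and collected in the flow-through of a second His-tag step. It was desalted into 5 mM phosphate buffer and quantified by BCA. Spectra of protein with or without test compound were recorded in a 0.5 cm path-length cell.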"}, "[4]": {"system": "NQO2", "details": "read-out: IC50, NQO2 inhibition; cited from earlier work"}},
  "data": [
    {"smiles": "CC1=C(/C=C/C(C)=C/C=C/C(C)=C/C(=O)O)C(C)(C)CCC1", "note": "[ATRA, all-trans-retinoic acid]", "values": [
      {"measurement": "Kd", "setting": "[1]", "value": 100000, "unit": "nM"},
      {"measurement": "Luciferase activity (TR4 transactivation), validation of the reporter system", "setting": "[2]", "value": "elevated"}
    ]},
    {"smiles": "Cc1cn(-c2cc(NC(=O)c3ccc(C)c(Nc4nccc(-c5cccnc5)n4)c3)cc(C(F)(F)F)c2)cn1", "note": "[Nilotinib (AMN-107)]", "values": [
      {"measurement": "EC50", "setting": "[2]", "value": 1050, "unit": "nM"},
      {"measurement": "Effect on TR4 transactivation", "setting": "[2]", "value": "most potent inhibitor"},
      {"measurement": "Effect on TR4 transactivation in the presence of ATRA", "setting": "[2]", "value": "almost blocked the activation of TR4 by ATRA"},
      {"measurement": "CD characteristic peak for the β-sheet at 216 nm", "setting": "[3]", "value": "significantly reduced"},
      {"measurement": "IC50", "setting": "[4]", "value": 1800, "unit": "nM"}
    ]},
    {"smiles": "O=c1c(-c2ccc(O)cc2)coc2cc(O)cc(O)c12", "note": "[Genistein]", "values": [
      {"measurement": "EC50", "setting": "[2]", "value": 2420, "unit": "nM"},
      {"measurement": "Effect on TR4 transactivation", "setting": "[2]", "value": "most potent activator"},
      {"measurement": "Effect on TR4 transactivation in the presence of ATRA", "setting": "[2]", "value": "equivalent to that of genistein single treatment"},
      {"measurement": "Efficiency relative to ATRA (EC50 ratio)", "setting": "[2]; genistein EC50 2.42 μM vs ATRA 23.8 μM", "value": "approximately 10 times"},
      {"measurement": "CD characteristic peak for α-helix at 208 nm", "setting": "[3]", "value": "significantly increased"}
    ]},
    {"smiles": "C=C(c1ccc(C(=O)O)cc1)c1cc2c(cc1C)C(C)(C)CCC2(C)C", "note": "[bexarotene]", "values": [
      {"measurement": "Kd", "setting": "[1]", "value": 84.8, "unit": "nM"},
      {"measurement": "EC50", "setting": "[2]", "value": 37500, "unit": "nM"},
      {"measurement": "Luciferase activity (TR4 transactivation), validation of the reporter system", "setting": "[2]", "value": "suppressed"}
    ]}
  ]
}
